# Legend:
# Assay type in all cases: functional
# SF-268 = test: Cytotoxicity against human SF268 cells assessed as cell growth at 100 uM after 48 hrs by sulforhodamine B assay; conditions: SF-268, 48 h, read-out: Activity
# How it was run: (§1)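 Primary one-dose screen on a three-line panel (MCF7 breast, NCI-H460 lung, SF-268 CNS) at 10^-4 M. Cells were preincubated 24–48 h before a single addition of the agent, followed by 48 h incubation. Endpoint was SRB protein staining, reported as percent growth versus untreated controls.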
# NCI-H460 = test: Cytotoxicity against human NCI-H460 cells assessed as cell growth at 100 uM after 48 hrs by sulforhodamine B assay; conditions: NCI-H460, 48 h, read-out: Activity; how it was run: as §1
# MCF7 = test: Cytotoxicity against human MCF7 cells assessed as cell growth at 100 uM after 48 hrs by sulforhodamine B assay; conditions: MCF7, 48 h, read-out: Activity; how it was run: as §1
# CCRF-CEM = test: Growth inhibition of human CCRF-CEM cells after 48 hrs by sulforhodamine B assay; conditions: for TGI: read-out: pTGI (converted)
# How it was run: (§2)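 Five-concentration assay in about 60 human tumour lines, using 10-fold dilutions from 10^-4 to 10^-8 M with 48 h continuous exposure and an SRB protein endpoint. Percent growth at each level comes from time-zero, untreated-control and treated absorbances. GI50 is 50% lower net protein increase than control. Values beyond the tested range are given as greater or less than the extreme concentration.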
# U-251 = test: Growth inhibition of human U251 cells after 48 hrs by sulforhodamine B assay; conditions: U-251, 48 h; how it was run: as §2
# M14 = test: Growth inhibition of human M14 cells after 48 hrs by sulforhodamine B assay; conditions: M14, 48 h; how it was run: as §2
# MOLT-4 = test: Growth inhibition of human MOLT4 cells after 48 hrs by sulforhodamine B assay; conditions: MOLT-4, 48 h; how it was run: as §2
# A549 = test: Growth inhibition of human A549 cells after 48 hrs by sulforhodamine B assay; conditions: A549, 48 h; how it was run: as §2
# SN12C = test: Growth inhibition of human SN12C cells after 48 hrs by sulforhodamine B assay; how it was run: as §2
# [1] = Growth inhibition of human Hs 578T cells after 48 hrs by sulforhodamine B assay; how it was run: as §2
# [2] = Growth inhibition of human 786-O cells after 48 hrs by sulforhodamine B assay; conditions: 786-0, 48 h; how it was run: as §2
# RPMI-8226 = test: Growth inhibition of human RPMI8226 cells after 48 hrs by sulforhodamine B assay; conditions: RPMI-8226, 48 h; how it was run: as §2
# MDA-MB-231 = test: Growth inhibition of human MDA-MB-231 cells after 48 hrs by sulforhodamine B assay; conditions: MDA-MB-231, 48 h; how it was run: as §2
# ACHN = test: Growth inhibition of human ACHN cells after 48 hrs by sulforhodamine B assay; how it was run: as §2
# HOP-62 = test: Growth inhibition of human HOP62 cells after 48 hrs by sulforhodamine B assay; conditions: HOP-62, 48 h; how it was run: as §2
# HOP-92 = test: Growth inhibition of human HOP92 cells after 48 hrs by sulforhodamine B assay; conditions: HOP-92, 48 h; how it was run: as §2
# HCT-116 = test: Growth inhibition of human HCT116 cells after 48 hrs by sulforhodamine B assay; conditions: HCT-116, 48 h; how it was run: as §2
# NCI-H226 = test: Growth inhibition of human NCI-H226 cells after 48 hrs by sulforhodamine B assay; conditions: NCI-H226, 48 h; how it was run: as §2
# [3] = read-out: pLC50 (the source's name) (converted)
compound,measurement,setting,value
O=C(CN1C(=O)N/C(=C\c2ccc(F)cc2)C1=O)Nc1ccccc1C(F)(F)F,growth at 100 µM,SF-268,100%
same,growth at 100 µM,NCI-H460,119%
same,growth at 100 µM,MCF7,87%
COc1ccc(/C=C2\NC(=O)N(CC(=O)Nc3ccc(OC)cc3)C2=O)cc1,GI50,CCRF-CEM,0.195 µM
same,LC50,CCRF-CEM,> 100 µM
same,TGI,CCRF-CEM,> 100 µM
same,GI50,U-251,30.9 µM
same,LC50,U-251,> 100 µM
same,TGI,U-251; read-out: pTGI (converted),> 100 µM
O=C(CN1C(=O)S/C(=C/c2ccc(Cl)cc2)C1=O)Nc1cccc(C(F)(F)F)c1,growth at 100 µM,SF-268,110%
same,growth at 100 µM,NCI-H460,99%
same,growth at 100 µM,MCF7,100%
O=C(/C=C1\SC(=O)N(CC(=O)Nc2ccccc2C(F)(F)F)C1=O)Nc1ccc(F)cc1,growth at 100 µM,SF-268,75%
same,growth at 100 µM,NCI-H460,77%
same,growth at 100 µM,MCF7,74%
O=C(CN1C(=O)N/C(=C/c2ccc(Cl)cc2)C1=O)Nc1cccc(C(F)(F)F)c1,GI50,CCRF-CEM,13.5 µM
same,LC50,CCRF-CEM,> 100 µM
same,TGI,CCRF-CEM,> 100 µM
same,GI50,M14,14.5 µM
same,CC50,M14; [3],> 100 µM
same,TGI,M14; read-out: pTGI,> 100 µM
same,GI50,MOLT-4,2.51 µM
same,CC50,MOLT-4; [3],> 100 µM
same,TGI,MOLT-4; read-out: pTGI (converted),> 100 µM
same,GI50,A549,10.7 µM
same,CC50,A549; [3],> 100 µM
same,TGI,A549; read-out: pTGI,> 100 µM
same,GI50,SN12C,12 µM
same,LC50,SN12C,100 µM
same,TGI,SN12C; read-out: pTGI (converted),34.7 µM
same,GI50,[1],10.5 µM
same,CC50,[1]; [3],> 100 µM
same,TGI,[1]; read-out: pTGI (converted),77.6 µM
same,GI50,[2],13.8 µM
same,CC50,[2]; [3],89.1 µM
same,TGI,[2]; read-out: pTGI (converted),35.5 µM
same,growth at 100 µM,SF-268,100%
same,GI50,RPMI-8226,0.01 µM
same,LC50,RPMI-8226,28.2 µM
same,TGI,RPMI-8226; read-out: pTGI (converted),6.92 µM
same,GI50,MDA-MB-231,4.57 µM
same,LC50,MDA-MB-231,> 100 µM
same,TGI,MDA-MB-231; read-out: pTGI (converted),22.9 µM
same,growth at 100 µM,NCI-H460,4%
same,GI50,ACHN,14.5 µM
same,CC50,ACHN; [3],56.2 µM
same,TGI,ACHN; read-out: pTGI (converted),28.8 µM
same,GI50,HOP-62,12.6 µM
same,LC50,HOP-62,69.2 µM
same,TGI,HOP-62; read-out: pTGI (converted),29.5 µM
same,GI50,HOP-92,5.37 µM
same,LC50,HOP-92,> 100 µM
same,TGI,HOP-92; read-out: pTGI (converted),28.8 µM
same,growth at 100 µM,MCF7,58%
same,GI50,HCT-116,13.8 µM
same,LC50,HCT-116,> 100 µM
same,TGI,HCT-116; read-out: pTGI (converted),66.1 µM
same,GI50,NCI-H226,13.2 µM
same,CC50,NCI-H226; [3],> 100 µM
same,TGI,NCI-H226; read-out: pTGI (converted),46.8 µM
O=C(CC1NC(=O)NC1=O)Nc1nccs1 (configuration not stated),growth at 100 µM,SF-268,114%
same,growth at 100 µM,NCI-H460,108%
same,growth at 100 µM,MCF7,111%
O=C(/C=C1\SC(=O)N(CC(=O)Nc2ccc(Cl)cc2)C1=O)Nc1ccc(Cl)cc1,growth at 100 µM,SF-268,116%
same,growth at 100 µM,NCI-H460,107%
same,growth at 100 µM,MCF7,111%
O=C(CN1C(=O)S/C(=C\C=C\c2ccccc2)C1=O)Nc1ccc(Cl)cc1,growth at 100 µM,SF-268,98%
same,growth at 100 µM,NCI-H460,108%
same,growth at 100 µM,MCF7,92%
O=C(/C=C1\SC(=O)N(CC(=O)Nc2ccccc2C(F)(F)F)C1=O)Nc1ccc(Cl)cc1,growth at 100 µM,SF-268,86%
same,growth at 100 µM,NCI-H460,87%
same,growth at 100 µM,MCF7,61%

# From ChEMBL document CHEMBL1153575, “Synthesis and in vitro anticancer activity of 2,4-azolidinedione-acetic acids derivatives” (2009)
